TRPC6 inh = mouse TRPC6 channel inhibition | hit rate 1.1% among 310,000 | AID 2553 | Q61143 | B-score at 10 µM | HEK293-TRPC6, membrane potential dye, ACh-evoked depolarization; hits give low values;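 active = B-score under library mean minus 3 SD, initial fluorescence not abnormally high, positive integrated signal ratio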;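 also: B-score derived from integrated fluorescence ratio over the kinetic read; more negative B-score means stronger inhibition of depolarization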
Kir21 inh = inhibitors of mouse Kir2.1 inward-rectifier potassium channel. P35561. HEK293-Kir2.1, FluxOR thallium flux fluorescence; hits give low values. B-score at 10 µM. hit rate 0.85% among 310,000. AID 1672;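 active = fluorescence ratio B-score at or below minus 3 SD of library scores, with starting-brightness B-score within 2 SD, cut at about -4.2 in these data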;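 also: channel flux triggered by added potassium and thallium sulfate stimulus; B-score of peak minus minimum fluorescence over baseline after thallium stimulus; more negative B-score means stronger Kir2.1 block with less thallium influx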
Target sequence (P35561 whole entry, looked up): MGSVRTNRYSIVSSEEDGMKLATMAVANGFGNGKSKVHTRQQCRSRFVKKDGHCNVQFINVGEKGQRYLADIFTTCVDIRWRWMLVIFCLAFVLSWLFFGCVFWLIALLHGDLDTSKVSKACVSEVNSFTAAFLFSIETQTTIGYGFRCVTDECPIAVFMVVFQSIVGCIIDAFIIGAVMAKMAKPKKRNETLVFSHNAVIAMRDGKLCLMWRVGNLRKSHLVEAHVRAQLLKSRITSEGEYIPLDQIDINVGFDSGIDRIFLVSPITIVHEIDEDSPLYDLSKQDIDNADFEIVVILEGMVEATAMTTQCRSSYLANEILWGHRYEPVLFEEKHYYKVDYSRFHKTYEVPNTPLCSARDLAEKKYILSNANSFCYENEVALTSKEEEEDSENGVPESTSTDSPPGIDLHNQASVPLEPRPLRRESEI
TRPC4 potent = TRPC4 (mouse) allosteric potentiation. Q9QUQ5. HEK293 TRPC4beta/mu-opioid, DAMGO EC20, Fluo-4 Ca2+ flux; hits give high values. B-score at 10 µM. hit rate 0.42% among 310,000;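 active = B-score of calcium response area above 5 SD of library B-scores, with initial fluorescence ratio within 5 SD of library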;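 also: B-score of integrated fluorescence ratio over time as area under calcium response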
TRPC4 act = opens the mouse TRPC4 cation channel. AID 2237. HEK293 TRPC4beta/mu-opioid, Fluo4 calcium fluorescence; hits give high values. Q9QUQ5. B-score at 10 µM. hit rate 0.49% among 310,000;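 active = B-score above 5 SD of library B-scores, and initial fluorescence ratio not above library mean plus 5 SD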;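 also: positive B-score marks a calcium rise read as TRPC4 activation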
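system = HEK293 cells stably co-expressing mouse TRPC4beta and mu-opioid receptor | schedule = Fluo4 dye loading 45 min at room temperature, 110 s recording | measure = B-scored integrated calcium fluorescence ratio | signal = Fluo4 calcium-sensitive dye fluorescence, kinetic, 1 Hz baseline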
TRPC6 activator = mouse TRPC6 channel activation; HEK293-TRPC6 membrane potential dye fluorescence; hits give high values; B-score at 10 µM; hit rate 0.13% among 310,000; Q61143;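 active = B-score of the integrated fluorescence ratio above library mean plus 3 SD, and starting fluorescence ratio within library mean plus 5 SD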;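 also: higher score means more depolarization so channel activation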
TRPC4 inh = inhibitors of mouse TRPC4 channel. Q9QUQ5. HEK293 TRPC4beta/mu-opioid, DAMGO-evoked Fluo4 calcium flux; hits give low values. B-score at 10 µM. hit rate 0.39% among 300,000;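 active = B-score over 3 SD under the library average, no early fluorescence shift, positive overall ratio signal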
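Assay system: HEK293 cells with stable TRPC4beta plus mu-opioid receptor expression. Dosing: single dose. Measured by: Fluo4 Ca2+ flux fluorescence. Also added: DAMGO in two steps, submaximal then maximal. Read-out: B score from integrated Fluo4 fluorescence ratio.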
TRPC4 sel inh 2 = mouse TRPC4 off-target activity of TRPC6 inhibitors, second screen; shares compounds with TRPC6 inh; HEK293 TRPC4/MOR, membrane potential dye fluorescence; channel activated by saturating DAMGO dose; inhibition, % at 10 µM; hit rate 42% among 920; AID 2776;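 active = compounds whose fluorescence signal differed from control wells by over 3 SD, either direction, in both duplicate plates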
TRPC4 spec = mouse TRPC4 off-target activity of TRPC6 inhibitors; shares compounds with TRPC6 inh; HEK293 TRPC4/mu-opioid, membrane potential fluorescence; activity change, negative = inhibition, % at 10 µM; hit rate 61% among 920; AID 2777;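 active = rise or fall in signal beyond 3 SD of buffer-only wells in both replicate plates, either sign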;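 also: integrated kinetic ratio of fluorescence range over baseline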
HEK293 MPD ctr 2-1 = second check of TRPC6 inhibitor effects in parental HEK293 cells | parental HEK293 membrane potential dye fluorescence; maximal acetylcholine challenge after compound addition | hit rate 31% among 920 | signal change vs control, % at 10 µM | shares compounds with TRPC6 inh | AID 2779;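 active = membrane potential signal moving either way by over 3 SD of the maximum-effect control, in both duplicate plates, meaning non-specific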
HEK293 MPD ctr-1 = parental HEK293 nonspecific activity of TRPC6 inhibitors; parental HEK293 membrane potential dye fluorescence; hit rate 60% among 920; shares compounds with TRPC6 inh; membrane potential signal change, % at 10 µM;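 active = membrane potential signal shifting up or down by more than 3 SD of buffer-only wells, on both duplicate plates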
HEK293 MPD ctr-2 = checks TRPC6 modulator effects in parental HEK293 cells. shares compounds with TRPC6 inh. membrane potential dye fluorescence. membrane potential signal change, % at 10 µM. hit rate 51% among 2,400. AID 488924;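 active = membrane potential signal moves up or down beyond 5 SD from buffer-only wells, on both duplicate plates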
HEK293 MPD ctr 2-2 = second check of TRPC6 modulator effects in parental HEK293 cells; hit rate 14% among 2,400; membrane potential dye fluorescence; after compound, maximal acetylcholine stimulation; shares compounds with TRPC6 inh; inhibition, % at 10 µM;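 active = membrane potential signal drops by more than 5 SD from the mean control signal, in both duplicate plates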;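 also: plate controls were acetylcholine ECmax control wells for no effect and buffer only wells for full effect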
TRPC4 ctr mod = selectivity of TRPC6 modulators against mouse TRPC4; HEK293 TRPC4/mu-opioid, membrane potential fluorescence; shares compounds with TRPC6 inh; percent change from control (negative = decrease, positive = increase), % at 10 µM; hit rate 69% among 2,400;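 active = membrane potential signal moved up or down beyond 5 SD of buffer control wells, in both duplicate plates, actives on both sides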;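 also: plate controls were assay buffer wells for no effect and DAMGO maximal-effect wells for full effect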
TRPC4 ctr inh 2 = second selectivity test of TRPC6 modulators against mouse TRPC4; shares compounds with TRPC6 inh; HEK293 TRPC4/mu-opioid, membrane potential dye fluorescence; stimulated with maximal-effect DAMGO; inhibition, % at 10 µM; hit rate 55% among 2,400; AID 488928;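 active = drop in membrane potential signal beyond 5 SD of the control wells in both duplicate plates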;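 also: TRPC4 counter screen for TRPC6 hits run under conditions tuned for TRPC6 not TRPC4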
TRPC6 block conf = confirmation of mouse TRPC6 inhibitors. HEK293-TRPC6, membrane potential dye, ACh-evoked depolarization. hit rate 43% among 3,300. inhibition, % at 10 µM. shares compounds with TRPC6 inh;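 active = fluorescence ratio falls more than 5 SD below the full-stimulation control mean, in both duplicate runs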;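 also: integrated fluorescence ratio of peak minus minimum over baseline after agonist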
TRPC6 act conf = confirmation of mouse TRPC6 activators; shares compounds with TRPC6 inh; HEK293-TRPC6 membrane potential dye fluorescence, FDSS; activation, % at 10 µM; hit rate 11% among 2,800;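 active = ratio signal rise beyond 5 SD above unstimulated control wells' mean, seen in both duplicate runs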;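 also: plate controls were buffer EC0 wells for no effect and acetylcholine ECmax response for full effect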
* marks the source's active call; other numbers are inactive results; i = inactive; . = no result shown; + = active, no number. A selection: hits, their analogues and other compounds. The true share with any hit is near 3%.

SMILES	TRPC6 inh	Kir21 inh	TRPC4 potent	TRPC4 act	TRPC6 activator	TRPC4 inh	HEK293 MPD ctr-2	HEK293 MPD ctr 2-2	TRPC4 ctr mod	TRPC4 ctr inh 2	TRPC6 block conf	TRPC6 act conf	others
Cc1ccc(S(=O)(=O)O/N=C2\CCCc3ccccc32)cc1	i	0.4	i	i	i	i	.	.	.	.	.	.
CN1Cc2c(N3CCOCC3)nc3sc(C(=O)c4ccc(Br)cc4)c(N)c3c2CC1(C)C	-7.2*	0.49	i	i	i	i	.	.	.	.	i	i	TRPC4 sel inh 2=i;TRPC4 spec=-11%*;HEK293 MPD ctr 2-1=i;HEK293 MPD ctr-1=-161%*
COC(=O)C(NC(=O)c1ccc(C)cc1)(Nc1cccc(C)n1)C(F)(F)F (stereo not drawn)	-7.2*	1.6	i	i	i	i	.	.	.	.	63%*	.	TRPC4 sel inh 2=i;TRPC4 spec=i;HEK293 MPD ctr 2-1=i;HEK293 MPD ctr-1=i
Cc1ccc(NC(=O)C2CCCN2C(=O)OC(C)(C)C)cc1C (stereo not drawn)	i	-0.01	i	i	i	i	.	.	.	.	.	.
COc1cccc(NC(=O)N2CCC(n3nnc4ccccc43)CC2)c1	i	0.96	i	i	i	i	.	.	.	.	.	.
CC1CCCN1CC#CC(O)(c1ccccc1)c1ccccc1 (stereo not drawn)	-8.7*	-0.77	i	i	i	-7*	.	.	.	.	82%*	.	TRPC4 sel inh 2=i;TRPC4 spec=4.5%*;HEK293 MPD ctr 2-1=-44%*;HEK293 MPD ctr-1=8.2%*
c1ccc(C(c2ccccc2)c2noc(CN3CCN(C4CCCC4)CC3)n2)cc1	-5.2*	-0.01	i	i	i	i	124%*	i	15%*	i	i	.
Nc1nc(N2CCN(c3ccccn3)CC2)nc2ccccc12	-6.9*	-0.21	i	i	i	i	.	.	.	.	62%*	i	TRPC4 sel inh 2=49%*;TRPC4 spec=-19%*;HEK293 MPD ctr 2-1=i;HEK293 MPD ctr-1=-232%*
Cc1cc(C)c(S(=O)(=O)NCc2cccnc2)c(C)c1	i	0.45	i	i	i	i	.	.	.	.	.	.
CN(C)S(=O)(=O)c1ccc(NC(=O)C2CC3C=CC2C3)cc1 (stereo not drawn)	i	-0.04	i	i	i	i	.	.	.	.	.	.
CN1CCc2c(sc3c2C(=O)NC(c2cccs2)N3)C1 (stereo not drawn)	i	2	i	i	i	i	.	.	.	.	.	.
Cc1nc2cc(-c3ccc(Cl)cc3)nn2c(NCCN(C)C)c1C	-6*	-4.6*	i	i	i	i	-89%*	i	-21%*	46%*	i	i
CN(C)CCOC1c2ccccc2C=Cc2ccccc21	-5.5*	-0.5	i	i	i	i	124%*	84%*	22%*	42%*	68%*	.
CN(C)CCCN(C(=O)c1ccco1)c1nc2ccc(Cl)cc2s1	-6.3*	0.08	i	i	i	i	-180%*	i	-35%*	76%*	50%*	i
O=C(C1CCN(S(=O)(=O)c2cccnc2)CC1)N1CCN(c2ccccc2Cl)CC1	i	0.83	i	i	i	i	.	.	.	.	.	.
CCOC(=O)C1(Cc2cccc(OC)c2)CCN(Cc2cnc(N)nc2)CC1	i	0.27	i	i	i	i	.	.	.	.	.	.
Cc1cc(=O)oc2c(C)c(OCC(=O)NCCCn3ccnc3)ccc12	-6.6*	-1.4	i	i	i	i	-192%*	i	-32%*	30%*	i	i
COc1nc(C)nc2c1sc1nc3c(cc12)COC(C)(C)C3	-6.4*	1.2	i	i	i	i	i	i	-12%*	i	i	i
CCOC(=O)c1c(CSc2cccs2)n(C)c2cc(Br)c(O)c(CN(C)C)c12	-6.4*	-3.4	i	i	i	i	i	i	i	72%*	54%*	i
CC1C/C(=N/Nc2nc3ccccc3[nH]2)CC(C)(C)C1 (stereo not drawn)	-5.4*	1.1	i	i	i	i	i	i	i	48%*	i	i
CN(CC(=O)Nc1ccc(Cl)c(Cl)c1)C(=O)CC1OC(=O)c2ccccc21 (stereo not drawn)	i	-0.29	i	i	i	i	.	.	.	.	.	.
CCNC(=S)Nn1cnc2ccccc21	i	-0.04	i	i	i	i	.	.	.	.	.	.
CC(CC(=O)Nc1nnc(C(C)(C)C)s1)c1ccccc1 (stereo not drawn)	i	0.02	i	i	i	i	.	.	.	.	.	.
CCC1=Nc2cc(C(=O)N3CCCCC3)ccc2Sc2ccc(C)cc21	i	0.26	i	i	i	i	.	.	.	.	.	.
Cc1cc(C)c(OCCCCN2CCNCC2)c(C)c1	-5.7*	-1.7	i	i	i	i	i	i	i	54%*	44%*	.
O=C(C[n+]1ccccc1)N1c2ccccc2Sc2ccccc21	-7.9*	0.27	i	i	i	i	i	82%*	i	i	82%*	i
C/C(=N\NC(=O)c1c(C)nc2ccccn12)c1ccc(C(C)(C)C)cc1	i	1.1	i	i	i	i	.	.	.	.	.	.
